The record followed here is ChEMBL document CHEMBL4387709, “Discovery of Quinoline Analogues as Potent Antivirals against Enterovirus D68 (EV-D68)” (J Med Chem, 2019).

The subject of one data set is enterovirus D68. Put plainly: Antiviral activity against Enterovirus D68 US/KY/14-18953 infected in human RD cells assessed as inhibition of virus-induced cytopathic effect incubated for 5 mins under shaking condition and measured after 3 days by neutral red dye-based photometric method. Type of data set: functional, organism-based. Particulars: Enterovirus D, US/KY/14-18953, RD. An outline of the steps: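 RD cells seeded one day ahead to ~90% confluence, PBS (Mg/Ca) wash, infected at ~MOI 0.01 with EV-D68 in DMEM/2% FBS/30 mM MgCl2 at 33 °C, 5% CO2. Compounds and 1% P/S added after 1 h. Plates shaken ~5 min, held 3 days, viable cells stained with neutral red (66 µg/ml), A540 read. EC50 from dose-response fits, triplicates.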
(In general: Damage to the host cells serves as the signal in cytopathic effect assays.)

For the next data set, the system named is RD. Put plainly: Cytotoxicity against human RD cells after 3 days by neutral red dye-based photometric method. Type of data set: cell-based. Particulars: rd, 72 h.
Data set [1] can be described thus: Selectivity index, ratio of CC50 for human RD cells to EC50 for Enterovirus D68 US/KY/14-18953 infected in human RD cells. Type of data set: toxicity, cell-based. Particulars: read-out: Ratio CC50/EC50.

In general, EC50 refers to the concentration needed to bring the measured effect to its halfway point. The term CC50 denotes the concentration that lowers cell viability or growth by half. Read a high CC50 as better tolerance by the cells. Consider `CCN(CC)CCNC(=O)c1cc(-c2ccc(OC)cc2)nc2ccccc12`, for which the EC50 in the data set with enterovirus D68 came to 2.4 µM. This compound gave a CC50 with RD of 31.6 µM. The selectivity ratio in data set [1] was 13.2.
The matching figures for `CCN(CC)CCNC(=O)c1cc(-c2ccccc2)nc2ccccc12`: 0.8 µM, 45.1 µM and 56.4.
The matching figures for `CCN(CC)CCNC(=O)c1cc(-c2cccc(OC)c2)nc2ccccc12`: 1.6 µM, 36.5 µM and 22.8.
For the compound `CCN(CC)CCNC(=O)c1cc(-c2cnc(OC)nc2)nc2ccccc12`, the EC50 in the data set on enterovirus D68 amounted to 87.6 µM. In the data set on RD, this compound showed a CC50 of 174 µM. Besides, in data set [1], the selectivity ratio was 2.
The matching figures for `CCN(CC)CCNC(=O)c1cc(-c2ccccc2)nc2ccc(F)cc12`: 1.3 µM, 24.9 µM and 19.2.
As to `CCN(CC)CCNC(=O)c1cc(-c2ccc3c(c2)OCCO3)nc2ccccc12`, the EC50 in the data set with enterovirus D68 amounted to 9 µM. For the same compound, the CC50 in the data set on RD was 49.9 µM. For the same compound, the selectivity ratio in data set [1] was determined as 5.5.
The matching figures for `CCN(CC)CCNC(=O)c1cc(OC)nc2ccccc12`: 52.5 µM, more than 250 µM and more than 4.8.
The matching figures for `CC(C)Oc1cc(C(=O)NCCN(C)C)c2ccccc2n1`: 1.7 µM, 38.5 µM and 22.6.
The matching figures for `CN(C)CCCNC(=O)c1cc(-c2ccccc2)nc2ccccc12`: 3.5 µM, 44.9 µM and 12.8.
As to `CCN(CC)CCNC(=O)c1cc(-c2ccoc2)nc2ccccc12`, in the data set with enterovirus D68, the EC50 came to 1.5 µM. In the data set with RD, this compound yielded a CC50 of 122 µM. Further, the selectivity ratio in data set [1] was 81.7.
For `COc1ccc2nc(-c3ccccc3)cc(C(=O)NCCN(C)C)c2c1`, the EC50 in the data set on enterovirus D68 came to 8.1 µM. Moreover, in the data set with RD, it took 31.8 µM to reach half-maximal cytotoxicity (CC50). Also, the selectivity ratio in data set [1] was 3.9.
The matching figures for `O=C(NCCN1CCCC1)c1cc(-c2ccccc2)nc2ccccc12`: 0.4 µM, 46.7 µM and 117.
For `CCN(CC)CCNC(=O)c1cc(-c2ccn[nH]2)nc2ccccc12`, in the data set with enterovirus D68, the EC50 turned out to be 19.4 µM. Also, the midpoint of cytotoxicity with RD, the CC50, lay at 132 µM. Further, the selectivity ratio in data set [1] was 6.8.
The matching figures for `CC(C)Oc1cc(C(=O)NCCCN(C)C)c2ccccc2n1`: 11.4 µM, 122 µM and 10.7.
The matching figures for `CCN(CC)CCNC(=O)c1cc(OCC2CC2)nc2ccccc12`: 7.1 µM, 38.5 µM and 5.4.
The matching figures for `CN(C)CCNC(=O)c1cc(-c2ccccc2)nc2ccc(Cl)cc12`: 1.2 µM, 14.3 µM and 11.9.
As for `CCC(C)Oc1cc(C(=O)NCCN(CC)CC)c2ccccc2n1` (stereo not drawn), the EC50 with enterovirus D68 was 2.8 µM. In addition, it took 15.7 µM to reach half-maximal cytotoxicity with RD (CC50). Also, the selectivity ratio in data set [1] came out at 5.6.
The matching figures for `CC(C)Oc1cc(C(=O)NCCN)c2ccccc2n1`: 3.5 µM, 149 µM and 42.5.
Take `N=C(N)NC(=O)c1cc(-c2ccccc2)nc2ccccc12`: in the data set on enterovirus D68, the EC50 was determined as 34.7 µM. In the data set with RD, the CC50 is more than 250 µM. In addition, the selectivity ratio in data set [1] is more than 7.2.
As to `CN(C)CCCNC(=O)c1cc(-c2cccs2)nc2ccccc12`, in the data set on enterovirus D68, the EC50 was 0.7 µM. Besides, the CC50 in the data set on RD is 40.5 µM. The selectivity ratio in data set [1] was found to be 57.9.
The matching figures for `CC(C)Oc1cc(C(=O)NC2CCN(C)CC2)c2ccccc2n1`: 17.8 µM, 101 µM and 5.7.
The matching figures for `CCN(CC)CCNC(=O)c1cc(-c2ccccc2)nc2ccc(OC)cc12`: 12.3 µM, 27.5 µM and 2.2.
For `CC(C)Oc1cc(C(=O)NCCN2CCN(C)CC2)c2ccccc2n1`, the EC50 in the data set on enterovirus D68 is 25.9 µM. In the data set with RD, this compound gave a CC50 of 88.8 µM. The selectivity ratio in data set [1] was 3.4.
The matching figures for `CCOc1cc(C(=O)NCCN(CC)CC)c2ccccc2n1`: 5.9 µM, 165 µM and 27.9.
The matching figures for `CCN(CC)CCNC(=O)c1cc(OC2CCCC2)nc2ccccc12`: 6.8 µM, 11.7 µM and 1.7.
On to `CCN(CC)CCNC(=O)c1cc(OC(C)C)nc2ccccc12`, for which, in the data set with enterovirus D68, the EC50 worked out at 2.5 µM. The compound also had a CC50 in the data set with RD of 111 µM. Also, the selectivity ratio in data set [1] worked out at 44.5.
The matching figures for `CCN(CC)CCNC(=O)c1cc(-c2ccccc2OC)nc2ccccc12`: 13.9 µM, 75.9 µM and 5.5.
Consider `CCC(CC)Oc1cc(C(=O)NCCN(CC)CC)c2ccccc2n1`, for which the EC50 with enterovirus D68 is more than 10 µM. The compound further gave a CC50 in the data set with RD of 9.5 µM.
With `CCN(CC)CCCNC(=O)c1cc(-c2ccccc2)nc2ccccc12`, the EC50 in the data set with enterovirus D68 amounted to 9.6 µM. In the data set with RD, this compound yielded a CC50 of 45.4 µM. Moreover, the selectivity ratio in data set [1] was found to be 4.7.
Take `O=C(NC1CN2CCC1CC2)c1cc(-c2ccccc2)nc2ccccc12` (stereo not drawn): in the data set on enterovirus D68, the EC50 was 3.5 µM. In the data set with RD, the CC50 came out at 46.5 µM. In data set [1], the selectivity ratio stood at 13.3.
The matching figures for `CCCOc1cc(C(=O)NCCN(CC)CC)c2ccccc2n1`: 4.9 µM, 46.7 µM and 9.5.
`CCN(CC)CCNC(=O)c1cc(-c2ccc(-c3ccccc3)cc2)nc2ccccc12`: the EC50 in the data set on enterovirus D68 is more than 10 µM. This compound also came in with a CC50 in the data set on RD of 9.8 µM.
The matching figures for `CCN(CC)CCNC(=O)c1cc(-c2cnn(C)c2)nc2ccccc12`: more than 100 µM and 251 µM.
Take `CCN(CC)CCNC(=O)c1cc(-c2ccsc2)nc2ccccc12`: the EC50 with enterovirus D68 stood at 1 µM. In the data set with RD, this compound registered a CC50 of 46.9 µM. The selectivity ratio in data set [1] turned out to be 46.9.
As for `CCN(CC)CCNC(=O)c1cc(-c2ccc(Cl)s2)nc2ccccc12`, the EC50 in the data set on enterovirus D68 amounted to 0.8 µM. For the same compound, the CC50 in the data set on RD was found to be 6.1 µM. The selectivity ratio in data set [1] was 7.6.
The matching figures for `CCN(CC)CCNC(=O)c1cc(-c2ccncc2)nc2ccccc12`: 6.6 µM, 174 µM and 26.3.
As for `Cc1ccc2c(c1)c1c3n2CCNC3CCC1` (stereo not drawn), the EC50 in the data set with enterovirus D68 amounted to 8.4 µM. The CC50 in the data set on RD came out at 19 µM.
As for `CCN(CC)CCNC(=O)c1cc(-c2cccs2)nc2ccccc12`, in the data set with enterovirus D68, the EC50 was 0.6 µM. For the same compound, the CC50 in the data set on RD is 37.4 µM. Moreover, in data set [1], the selectivity ratio came to 62.3.
The matching figures for `CCN(CC)CCNC(=O)c1cc(/C=C/c2ccccc2)nc2ccccc12`: 0.8 µM, 11.5 µM and 14.4.
The matching figures for `CCN(CC)CCNC(=O)c1cc(-c2ccnn2C)nc2ccccc12`: 36.3 µM, 133 µM and 3.7.
The matching figures for `CCOCCOc1cc(C(=O)NCCN(CC)CC)c2ccccc2n1`: 12.2 µM, 144 µM and 11.8.
Regarding `CC(C)Oc1cc(C(=O)N2CCN(C)CC2)c2ccccc2n1`, the EC50 in the data set with enterovirus D68 was more than 100 µM. Moreover, in the data set with RD, the half-maximal cytotoxic concentration (CC50) is more than 300 µM.
Take `CC(C)Oc1cc(C(=O)NCCN2CCOCC2)c2ccccc2n1`: in the data set on enterovirus D68, the EC50 was determined as 17.5 µM. Further, in the data set on RD, the CC50 is more than 250 µM. Besides, in data set [1], the selectivity ratio was more than 14.3.
The matching figures for `CCN(CC)CCNC(=O)c1cc(OCC(F)(F)F)nc2ccccc12`: 3.5 µM, 33.1 µM and 9.5.
The matching figures for `CCN(CC)CCNC(=O)c1cc(-c2ccc3c(c2)CCO3)nc2ccccc12`: 1.6 µM, 29.5 µM and 18.4.
On to `CCN(CC)CCNC(=O)c1cc(-c2ccc(CN3CCOCC3)cc2)nc2ccccc12`, for which the EC50 with enterovirus D68 was more than 80 µM. The compound also showed a CC50 in the data set with RD of 79.2 µM.
With `CN(C)c1ccc(NC(=O)c2cc(-c3ccccc3)nc3ccccc23)cc1`, the EC50 in the data set with enterovirus D68 is more than 100 µM. The CC50 with RD is more than 350 µM. In addition, the selectivity ratio in data set [1] was more than 3.5.
The matching figures for `NNC(=O)c1cc(-c2cccs2)nc2ccccc12`: 11.9 µM, more than 100 µM and more than 8.4.
For `CCN(CC)CCNC(=O)c1cc(-c2c(C)noc2C)nc2ccccc12`, the EC50 in the data set on enterovirus D68 was more than 50 µM. Further, half-maximal cytotoxicity with RD (CC50) was put at 129 µM.
With `CCN(CC)CCNC(=O)c1cc(-c2ccc(COC)cc2)nc2ccccc12`, in the data set on enterovirus D68, the EC50 turned out to be 17.4 µM. This compound also showed a CC50 in the data set on RD of 46.6 µM. For the same compound, the selectivity ratio in data set [1] is 2.7.
`CCN(CC)CCNC(=O)c1cc(-c2cnc(N(C)C)nc2)nc2ccccc12`: the EC50 in the data set on enterovirus D68 is 24.6 µM. In addition, half-maximal cytotoxicity in the data set with RD (CC50) was put at 74.2 µM. Besides, the selectivity ratio in data set [1] came to 3.
Take `CCN(CC)CCNC(=O)c1cc(OCc2ccccc2)nc2ccccc12`: in the data set with enterovirus D68, the EC50 amounted to 1.1 µM. The compound also came in with a CC50 in the data set on RD of 13.5 µM. Also, in data set [1], the selectivity ratio is 12.3.
The matching figures for `CN(C)CCNC(=O)c1cc(-c2ccccc2)nc2ccc(F)cc12`: 0.6 µM, 38.8 µM and 64.7.
The matching figures for `O=C(NCCCn1ccnc1)c1cc(-c2cccs2)nc2ccccc12`: 8.9 µM, 55.7 µM and 6.3.
The matching figures for `CCN(CC)CCNC(=O)c1cc(-c2ccccc2)nc2ccc(Cl)cc12`: 1.9 µM, 13.5 µM and 7.1.
